The results in this text go back to ChEMBL document CHEMBL1255261, “Lethal mutagenesis of picornaviruses with N-6-modified purine nucleoside analogues” (Antimicrob Agents Chemother, 2008).

Molecules are shown by their SMILES.

Data set [1] has as its system Enterovirus C. Briefly: Antiviral activity against Poliovirus infected in compound pre-treated HeLaS3 cells assessed as reduction in viral titer at 0.5 mM after 6 hrs relative to control. Format: functional, HeLa S3. Set-up: scale not given: the % may be the effect or the level left. Put shortly: (§1)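 HeLa S3 cells (DMEM/F-12, 2% dialyzed FBS, 37°C, 5% CO2) pretreated 1 h with nucleoside (0.5 or 2 mM), then infected with PV at MOI 5. Fresh medium with analogue added, infection run 6 h at 37°C. Cell-associated virus collected by freeze-thaw and titred on HeLa S3 monolayers. Result given as percent titer reduction versus untreated control.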

The test system of data set [2] is Coxsackievirus. Briefly: Antiviral activity against Coxsackievirus infected in compound pre-treated HeLaS3 cells assessed as reduction in viral titer at 0.5 mM after 6 hrs relative to control. Set-up: scale not given: the % may be the effect or the level left. In kind it is functional, HeLa S3. Put shortly:
(§2)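 HeLa S3 cells pretreated with nucleoside (0.5 or 2 mM) for 1 h, then infected with CVB3 at MOI 5. Fresh medium containing the analogue was added and infection ran 6 h at 37°C. Cell-associated virus was collected by freeze-thaw and titrated on HeLa S3 monolayers. Result is percent reduction in titer versus untreated infection.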

A short description of data set [3]: Metabolic stability in human HeLaS3 cells assessed as JA28-triphosphate at 0.5 mM after 2 hrs by reverse-phase HPLC. Format: ADME, cell-based. As to conditions: hela s3, 2 h, 500 µM. Put shortly: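 Suspension-adapted HeLa S3 cells at 5 × 10^6 cells/ml in S-MEM with 2% dialyzed FBS were pretreated with actinomycin D (2.5 μg/ml, 15 min, 37°C). Nucleoside was then added to 0.5 mM final with 1% DMSO, 2 h at 37°C. Cells were extracted with ice-cold 0.6 M TCA, then trioctylamine/trichlorotrifluoroethane. Aqueous layer was run on C18 reversed-phase HPLC (CH3CN gradient in KH2PO4, pH 6.0). Triphosphate was identified by retention time and UV spectrum against synthesized standard.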

Data set [4] is described as follows: Cytotoxicity against human HeLaS3 cells assessed cell viability at 0.05 after 24 hrs by Alamar blue assay. In kind it is cell-based, HeLa S3. The settings on record: read-out: Activity. In short, it runs like this:
(§3)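 HeLa S3 cells were seeded at 2 × 10^3 per well in DMEM/F-12 with 2% FBS and allowed to adhere 1 h at 37°C. Nucleoside in medium (0.05–2 mM) was added with continuous exposure at 37°C. Resazurin (Alamar blue) was added 6 h before the 24 h read. Percent reduction was taken from A570 corrected by A590 and normalized to vehicle (DMSO) cells set at 100%. Triplicate wells, mean ± SD.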
Background: Resazurin is reduced to fluorescent resorufin, in cell work by metabolically active cells.

Data set [5] has as its system Coxsackievirus. As to the kind of experiment: Antiviral activity against Coxsackievirus infected in compound pre-treated HeLaS3 cells assessed as reduction in viral titer at 2 mM after 6 hrs relative to control. In kind it is functional, HeLa S3. Set-up: scale not given: the % may be the effect or the level left. In short, it runs like this: as §2
Data set [6] has as its system Enterovirus C. Briefly: Antiviral activity against Poliovirus infected in compound pre-treated HeLaS3 cells assessed as reduction in viral titer at 2 mM after 6 hrs relative to control. Format: functional, HeLa S3. Set-up: scale not given: the % may be the effect or the level left. Put shortly: as §1
Data set [7] is described as follows: Cytotoxicity against human HeLaS3 cells assessed cell viability at 2 mM after 24 hrs by Alamar blue assay. Format: cell-based, HeLa S3. The settings on record: read-out: Activity. In short, it runs like this: as §3

With `OC[C@H]1O[C@@H](n2cnc3c(NO)ncnc32)[C@H](O)[C@@H]1O`, the Activity with Enterovirus C [1] stood at 98%; in the data set on Coxsackievirus [2], 97%. Moreover, in data set [3], the Stability entry is listed as “Stable”. The viability at 24 h in data set [4] was found to be 61%.
Take `CO/N=c1/[nH]cnc2c1ncn2[C@@H]1O[C@H](CO)[C@@H](O)[C@H]1O`: the results for the Activity with Coxsackievirus [5] and in the data set with Enterovirus C [6] were 22% and 81%, respectively.
With `CO/N=c1/[nH]c(N)nc2c1ncn2[C@@H]1O[C@H](CO)[C@@H](O)[C@H]1O`, the Activity in the data set on Coxsackievirus [5] is 0%; with Enterovirus C [6], 45%.
For `CN(N)c1ncnc2c1ncn2[C@@H]1O[C@H](CO)[C@@H](O)[C@H]1O` the same measures were 0% and 35%.
For `NNc1nc(N)nc2c1ncn2[C@@H]1O[C@H](CO)[C@@H](O)[C@H]1O`, the Activity in the data set with Coxsackievirus [5] was found to be 95%; in the data set on Enterovirus C [6] it was 97%. Further, the viability at 24 h, 2000 µM in data set [7] stood at 57%.
On to `CN(N)c1nc(N)nc2c1ncn2[C@@H]1O[C@H](CO)[C@@H](O)[C@H]1O`, for which the Activity in the data set on Coxsackievirus [5] is listed as 11%; with Enterovirus C [6], 88%.
Turning to `Nc1nc2c(ncn2[C@@H]2O[C@H](CO)[C@@H](O)[C@H]2O)/c(=N\O)[nH]1`, the Activity in the data set on Coxsackievirus [5] is listed as 99.99%; in the data set with Enterovirus C [6], 99.97%. Also, the viability at 24 h, 2000 µM in data set [7] turned out to be 37%.
As for `NNc1ncnc2c1ncn2[C@@H]1O[C@H](CO)[C@@H](O)[C@H]1O`, the Activity is 99.7% in the data set on Enterovirus C [1] and 99.9% in the data set on Coxsackievirus [2]. For the same molecule, in data set [4], the viability at 24 h was 56%.
